Data reported in ChEMBL document CHEMBL1148398, “Design, synthesis, and biological evaluation of thio-containing compounds with serum HDL-cholesterol-elevating properties” (2004).

How the values were obtained:
[1] = test system: Rattus norvegicus; assay: Effect of compound on high-density lipoprotein cholesterol levels in 1st group of normal chow-fed male rats after a dose of 1 mg/kg/day; assay type: functional, organism-based
[2] = test system: Rattus norvegicus; assay: Effect of compound on serum high-density lipoprotein cholesterol concentration in chow-fed male rats at a dose of 10 mg/kg/day; assay type: functional, organism-based
Summary of the method: (§1)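 Separate dose-response study in male Sprague–Dawley CD rats, 60–80 g, on chow. Oral gavage once daily for 4 days in 1.3% Tween 80 / 0.25% CMC; fasted overnight, bled 24 h after last dose. Apo-A1 by ELISA with rabbit anti-rat primary, alkaline phosphatase-conjugated anti-rabbit IgG and p-nitrophenyl phosphate substrate. HDL-C by FPLC fractionation. Mean ± SEM, six per group.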

[3] = test system: Cricetinae gen. sp.; assay: Effect of compound on high-density lipoprotein cholesterol levels in 1st group of cholesterol-fed male hamsters at 3 mg/kg/day after 14 days of treatment; assay type: functional, organism-based
[4] = test system: Cricetinae gen. sp.; assay: Effect of compound on liver weight in 1st group of cholesterol-fed male hamsters at 3 mg/kg/day after 14 days of treatment; assay type: functional
Summary of the method: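 Male Syrian Golden hamsters, 90–100 g, fed chow plus 0.25% cholesterol for 2 weeks before and throughout dosing. Compound suspended in 2% Tween 80 in saline, given by oral gavage for 14 days; vehicle controls. Fasted 4 h, last dose 2 h before sacrifice, then weighed and blood and liver collected. Liver enzymes read on a clinical analyzer. Six per group, mean ± SEM.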

[5] = test system: Rattus norvegicus; assay: Percent change in triglycerides following oral administration of compound in normal chow-fed rats at 100 mg/kg/day for 4 days; assay type: functional
Summary of the method: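 Chow-fed male Sprague–Dawley CD rats, 60–80 g, gavaged 100 mg/kg/day for 4 days in 1.3% Tween 80/0.25% CMC. Fasted overnight, bled 24 h after the last dose. Total cholesterol and glycerol-blanked triglycerides read enzymatically; lipoproteins by FPLC with cholesterol per fraction. % change versus control; six per group, p < 0.05.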

[6] = test system: Rattus norvegicus; assay: Effect of compound on alanine aminotransferase (ALT) levels in 1st group of normal chow-fed male rats after a dose of 1 mg/kg/day; assay type: functional, organism-based
Summary of the method: (§2)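 Male Sprague–Dawley CD rats (60–80 g) on standard chow under a reversed 12 h light/dark cycle. Compound was suspended in 1.3% Tween 80/0.25% CMC and given as a single daily oral gavage dose for 4 days. Rats were fasted overnight and killed 24 h after the last dose. Serum ALT, AST, ALKP and LDH were read on a clinical analyzer. Weight gain was start versus end weight. Mean ± SEM, n = 6.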

[7] = test system: Rattus norvegicus; assay: Percent change in total plasma cholesterol in hypercholesterolemic rats dosed at 100 mg/kg/day for 8 days; assay type: functional
[8] = test system: Rattus norvegicus; assay: Effect of compound on alkaline phosphatase (ALKP) levels in 7th group of normal chow-fed male rats after a dose of 100 mg/kg/day; assay type: functional, organism-based; summary of the method: as §2
[9] = test system: Rattus norvegicus; assay: Effect of compound on lactic dehydrogenase (LDH) levels in 7th group of normal chow-fed male rats after a dose of 100 mg/kg/day; assay type: functional, organism-based
Summary of the method: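 Male Sprague–Dawley CD rats, 60–80 g, on chow with a reverse 12 h light/dark cycle. Given one oral gavage dose daily for 4 days, suspended in 1.3% Tween 80/0.25% CMC. Fasted overnight and sacrificed 24 h after the last dose for blood and liver. Serum liver enzymes read on a clinical analyzer. Six per group, mean ± SEM.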

[10] = test system: Rattus norvegicus; assay: Effect of compound on triglyceride levels in 7th group of normal chow-fed male rats after a dose of 100 mg/kg/day; assay type: functional, organism-based
Summary of the method: (§3)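 Male Sprague–Dawley CD rats (60–80 g) on Purina 5001 chow with a reverse 12 h light/dark cycle. Dosed once daily by oral gavage for 4 days, suspended in 1.3% Tween 80 / 0.25% CMC. Fasted overnight and bled 24 h after the last dose. Serum TC and glycerol-blanked TG measured enzymatically; VLDL-C by FPLC fractionation with cholesterol assay. n=6, mean ± SEM.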

[11] = test system: Cricetinae gen. sp.; assay: Percent change in low-density lipoprotein cholesterol following oral administration of compound in hypercholesterolemic hamsters at 100 mg/kg/day for 14 days; assay type: functional
Summary of the method: (§4)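 Male Syrian Golden hamsters pre-fed chow plus 0.25% cholesterol for 2 weeks and kept on it. Dosed 100 mg/kg/day by oral gavage in 2% Tween 80/saline for 14 days. Serum total cholesterol and glycerol-blanked triglycerides read enzymatically; lipoproteins separated by FPLC with cholesterol measured in each fraction. % change versus vehicle controls; six per group, p < 0.05.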

[12] = Effect on serum lipids in 1st group of normal chow-fed male rats after a dose of 1 mg/kg/day was evaluated as ratio of total plasma cholesterol levels to high-density lipoprotein cholesterol levels; assay type: functional
Summary of the method: (§5)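 Male Sprague–Dawley CD rats, 60–80 g, chow-fed, dosed by oral gavage daily for 4 days in 1.3% Tween 80/0.25% CMC. Fasted overnight, bled 24 h after the last dose. Serum total cholesterol by enzymatic reagent; HDL-C from cholesterol in FPLC fractions; TPC/HDL-C ratio calculated. Six per group, mean ± SEM.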

[13] = test system: Rattus norvegicus; assay: Effect of compound on total plasma cholesterol levels in 6th group of normal chow-fed male rats after a dose of 50 mg/kg/day; assay type: functional, organism-based; summary of the method: as §3
[14] = test system: Rattus norvegicus; assay: Effect of compound on serum apolipoprotein A1 concentration in chow-fed male rats at a dose of 10 mg/kg/day; assay type: functional, organism-based; summary of the method: as §1
[15] = test system: Rattus norvegicus; assay: Effect of compound on gain in body weight in 5th group of normal chow-fed male rats after a dose of 20 mg/kg/day; assay type: functional; summary of the method: as §2
[16] = test system: Rattus norvegicus; assay: Effect of compound on triglyceride levels in 5th group of normal chow-fed male rats after a dose of 20 mg/kg/day; assay type: functional, organism-based; summary of the method: as §3
[17] = test system: Rattus norvegicus; assay: Effect of compound on thyroxine levels in 7th group of normal chow-fed male rats after a dose of 100 mg/kg/day; assay type: functional, organism-based
Summary of the method: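 Male Sprague–Dawley CD rats, 60–80 g, on standard chow with reverse 12 h light/dark cycle. One oral gavage dose daily for 4 days, suspended in 1.3% Tween 80 and 0.25% CMC. Fasted overnight; sacrificed 24 h after the last dose. Serum TC on clinical analyzer, lipoproteins by FPLC with cholesterol per fraction, T4 on analyzer. Mean ± SEM, six rats per group.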

[18] = Effect on serum lipids in 6th group of normal chow-fed male rats after a dose of 50 mg/kg/day was evaluated as ratio of total plasma cholesterol levels to high-density lipoprotein cholesterol levels; assay type: functional; summary of the method: as §5
[19] = test system: Rattus norvegicus; assay: Effect of compound on high-density lipoprotein cholesterol levels in 3rd group of normal chow-fed male rats after a dose of 5 mg/kg/day; assay type: functional, organism-based
[20] = Effect on serum lipids in 2nd group of cholesterol-fed male hamsters at 10 mg/kg/day after 14 days of treatment was evaluated as ratio of total cholesterol levels to high-density lipoprotein cholesterol levels; assay type: functional
Summary of the method: (§6)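 Male Syrian Golden hamsters on chow plus 0.25% cholesterol, 2 weeks before and during dosing. Oral gavage for 14 days in 2% Tween 80/saline. Fasted 4 h before sacrifice. Serum total cholesterol measured enzymatically; HDL-C from cholesterol in FPLC lipoprotein fractions; TC/HDL-C ratio calculated. Six per group, mean ± SEM.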

[21] = test system: Rattus norvegicus; assay: Effect of compound on alkaline phosphatase (ALKP) levels in 2nd group of normal chow-fed male rats after a dose of 2 mg/kg/day; assay type: functional, organism-based; summary of the method: as §2
[22] = test system: Cricetinae gen. sp.; assay: Percent change in high-density lipoprotein cholesterol following oral administration of compound in hypercholesterolemic hamsters at 100 mg/kg/day for 14 days; assay type: functional; summary of the method: as §4
[23] = Effect on serum lipids in 4th group of cholesterol-fed male hamsters at 100 mg/kg/day after 14 days of treatment was evaluated as ratio of total cholesterol levels to high-density lipoprotein cholesterol levels; assay type: functional; summary of the method: as §6

## CCN1CC(=O)N(c2cc(Cl)ccc2C)C1=S
[1]
  Serum level: 38 mg/dL
[2]
  Serum level: 73.1 mg/dL
[3]
  Serum level: 136 mg/dL
[4]
  Liver weight: 9.58 g
[5]
  Change: -23.1%
[6]
  Level: 61 U l-1
[7]
  Change: 53%
[8]
  Level: 382 U l-1
[9]
  Level: 681 U l-1
[10]
  Serum level: 12 mg/dL
[11]
  Change: -30.1%
[12]
  Ratio: 1.45
[13]
  Serum level: 101 mg/dL
[14]
  Serum level: 79.2 mg/dL
[15]
  Body weight: 30.3 g
[16]
  Serum level: 19 mg/dL
[17]
  Serum level: 3.4 µg/dL
[18]
  Ratio: 2.03
[19]
  Serum level: 45 mg/dL
[20]
  Ratio: 2.85
[21]
  Level: 373 U l-1
[22]
  Change: 43%
[23]
  Ratio: 1.95
